Experimental data as given in publication PMC6433393 (Journal of chromatography. B, Analytical technologies in …, 2012).

Legend:
[1] = Stability of MX in human whole blood kept in ice bath before centrifugation; format: in vitro ADME
Outline: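 From one patient, five 2-ml lithium-heparin blood tubes were drawn 70 min after infusion and kept in an ice bath. They were centrifuged 0, 30, 60, 90 and 120 min after drawing (1500 × g, 4 °C, 5 min). Plasma was analysed later by the derivatisation LC-MS/MS method, and the mean, SD and %CV were calculated.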

[2] = Stability of MX stock solution; format: physicochemical; conditions: for Recovery ± SD (n = 6): Stock solution 2.00 mg/ml
Outline: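 The 2.00 mg/ml stock was stored at 4 °C or at 23 °C, then serially diluted to 45.0 ng/ml in 1% formic acid. It was derivatised with IS and analysed by MRM LC-MS/MS. Six parallel measurements gave the mean analyte/IS peak-area ratio, expressed as percent recovery against freshly prepared stock.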

[3] = Phase I clinical trial pharmacokinetic study of MX; format: in vivo, human; conditions: for Measured [MX] First analysis / Measured [MX] Re-analysis after 9 months: patient plasma; for Measured [MX] Re-analysis after 9 months: after 9-month storage at −70 °C
Outline: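 Heparinised blood was iced, spun (1500 × g, 4 °C, 5 min), and plasma stored at −70 °C. Plasma was derivatised and assayed by LC-MS/MS against a calibration curve. Infusion data were fitted one-compartment; 1-h data were analysed by NCA.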

[4] = Stability of MX in human plasma QCs; format: in vitro ADME; conditions: for recoveries of QC samples: three concentrations (3.50, 45.0 and 450 ng/ml)
Outline: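 Plasma QCs were prepared in pooled human plasma with 10% 0.100 N HCl and held on the bench (23 °C), in the autosampler (15 °C), through freeze-thaw cycles (−70 to 23 °C) or at −70 °C. Samples were derivatised with 4-(N,N-diethylamino)benzaldehyde (70 °C, 1 h), extracted into MTBE and run by MRM LC-MS/MS. The mean MX/MX-d3 peak-area ratio (n = 6) relative to freshly prepared QCs is given as percent recovery.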

[5] = clinical trials, TMZ dosing regimen 150 mg/m^2/day; cited from earlier work
[6] = patients, 1-h iv infusion, 20 patients (46 cycles), with oral TMZ

CON [MX, Methoxyamine]
changes in MX concentration in human whole blood ([1]; over a period of 2 hours, samples kept in an ice bath): no significant changes
measured MX concentration, mean value ([1]; patient blood, ice bath, centrifuged 0-120 min after drawing, SD 0.1 ng/ml): 10.5 ng/mL
Recovery ± SD (n = 6) ([2]; Bench-top 23 °C, 18 hours): 98.4 ± 6%
Recovery ± SD (n = 6) ([2]; Refrigerator 4 °C, 5 months): 96.4 ± 7%
recoveries of stock solutions ([2]; refrigerator (4 °C) and bench top (23 °C)): 96.4–98.4%
Measured [MX] First analysis ([3]; sampling 0.250 h): 5.36 ng/mL
Measured [MX] Re-analysis after 9 months ([3]; sampling 0.250 h): 5.69 ng/mL
Measured [MX] First analysis ([3]; sampling 0.500 h): 8.95 ng/mL
Measured [MX] Re-analysis after 9 months ([3]; sampling 0.500 h): 10.2 ng/mL
Measured [MX] First analysis ([3]; sampling 0.750 h): 16.2 ng/mL
Measured [MX] Re-analysis after 9 months ([3]; sampling 0.750 h): 18.2 ng/mL
Measured [MX] First analysis ([3]; sampling 0.983 h): 20.5 ng/mL
Measured [MX] Re-analysis after 9 months ([3]; sampling 0.983 h): 22.1 ng/mL
Measured [MX] First analysis ([3]; sampling 1.17 h): 25 ng/mL
Measured [MX] Re-analysis after 9 months ([3]; sampling 1.17 h): 27.1 ng/mL
Measured [MX] First analysis ([3]; sampling 2.00 h): 24.2 ng/mL
Measured [MX] Re-analysis after 9 months ([3]; sampling 2.00 h): 24.3 ng/mL
Measured [MX] First analysis ([3]; sampling 4.00 h): 18.3 ng/mL
Measured [MX] Re-analysis after 9 months ([3]; sampling 4.00 h): 20 ng/mL
Measured [MX] First analysis ([3]; sampling 6.00 h): 19 ng/mL
Measured [MX] Re-analysis after 9 months ([3]; sampling 6.00 h): 19.5 ng/mL
Measured [MX] First analysis ([3]; sampling 8.00 h): 18.9 ng/mL
Measured [MX] Re-analysis after 9 months ([3]; sampling 8.00 h): 17.5 ng/mL
Measured [MX] First analysis ([3]; sampling 12.0 h): 15.6 ng/mL
Measured [MX] Re-analysis after 9 months ([3]; sampling 12.0 h): 16.2 ng/mL
Measured [MX] First analysis ([3]; sampling 24.0 h): 13.3 ng/mL
Measured [MX] Re-analysis after 9 months ([3]; sampling 24.0 h): 13.2 ng/mL
Measured [MX] First analysis ([3]; sampling 48.0 h): 9.46 ng/mL
Measured [MX] Re-analysis after 9 months ([3]; sampling 48.0 h): 10 ng/mL
Measured [MX] First analysis ([3]; sampling 72.0 h): 6.56 ng/mL
Measured [MX] Re-analysis after 9 months ([3]; sampling 72.0 h): 6.46 ng/mL
Measured [MX] First analysis ([3]; sampling 96.0 h): 4.46 ng/mL
Measured [MX] Re-analysis after 9 months ([3]; sampling 96.0 h): 4.76 ng/mL
Measured [MX] First analysis ([3]; sampling 120 h): 3.55 ng/mL
Measured [MX] Re-analysis after 9 months ([3]; sampling 120 h): 3.69 ng/mL
Measured [MX] First analysis ([3]; sampling 168 h): 2.11 ng/mL
Measured [MX] Re-analysis after 9 months ([3]; sampling 168 h): 2.29 ng/mL
Measured [MX] First analysis ([3]; sampling 192 h): 1.55 ng/mL
Measured [MX] Re-analysis after 9 months ([3]; sampling 192 h): 1.76 ng/mL
Measured [MX] First analysis ([3]; sampling 216 h): 1.22 ng/mL
Measured [MX] Re-analysis after 9 months ([3]; sampling 216 h): 1.39 ng/mL
mean Cmax [3, 6]: 0.01498 µg/mL
mean t1/2 [3, 6]: 54.21 h
Recovery ± SD (n = 6) ([4]; High QC 450 ng/ml plasma, Autosampler 15 °C, 3 days): 96.9 ±3%
Recovery ± SD (n = 6) ([4]; High QC 450 ng/ml plasma, Bench-top 23 °C, 18 hours): 95.7 ± 2%
Recovery ± SD (n = 6) ([4]; High QC 450 ng/ml plasma, Deep freezer (Long-term) −70 °C, 5 months): 103 ± 2%
Recovery ± SD (n = 6) ([4]; High QC 450 ng/ml plasma, Freeze & thaw −70 to 23 °C, 3 cycles): 96.2 ± 2%
Recovery ± SD (n = 6) ([4]; Low QC 3.50 ng/ml plasma, Autosampler 15 °C, 3 days): 90.7 ±6%
Recovery ± SD (n = 6) ([4]; Low QC 3.50 ng/ml plasma, Bench-top 23 °C, 18 hours): 89.4 ± 4%
Recovery ± SD (n = 6) ([4]; Low QC 3.50 ng/ml plasma, Deep freezer (Long-term) −70 °C, 5 months): 95.7 ±3%
Recovery ± SD (n = 6) ([4]; Low QC 3.50 ng/ml plasma, Freeze & thaw −70 to 23 °C, 3 cycles): 96.6 ± 2%
Recovery ± SD (n = 6) ([4]; Mid QC 45.0 ng/ml plasma, Autosampler 15 °C, 3 days): 94.5 ± 5%
Recovery ± SD (n = 6) ([4]; Mid QC 45.0 ng/ml plasma, Bench-top 23 °C, 18 hours): 94.5 ± 4%
Recovery ± SD (n = 6) ([4]; Mid QC 45.0 ng/ml plasma, Deep freezer (Long-term) −70 °C, 5 months): 101 ± 2%
Recovery ± SD (n = 6) ([4]; Mid QC 45.0 ng/ml plasma, Freeze & thaw −70 to 23 °C, 3 cycles): 94.4 ± 2%
recoveries of QC samples ([4]; autosampler (15 °C)): 90.7–96.9%
recoveries of QC samples ([4]; bench top): 89.4–95.7%
recoveries of QC samples ([4]; long-term storage (5 months)): 95.7–103%
recoveries of QC samples ([4]; three freeze-and-thaw cycles (−70 to 23 °C)): 94.4–96.6%

Cn1nnc2c(C(N)=O)ncn2c1=O [TMZ, Temozolomide]
maximum concentrations (Cmax) in human plasma [5]: below 10 μg/ml
